Experimental data published in ChEMBL document CHEMBL4715745, “Synthesis and biological evaluation of novel FK228 analogues as potential isoform selective HDAC inhibitors” (Eur J Med Chem, 2016).

Assays:
[1] = biological target: Histone deacetylase 1 (Homo sapiens, UniProt Q13547); assay: Inhibition of human HDAC1 expressed in 293T cells using Ac-KGLGK(Ac)-MCA as substrate incubated for 30 mins in presence of 0.1 mM DTT by fluorescence plate reader assay; design: species or system HEK293T
[2] = biological target: T1, Protein deacetylase HDAC6 (Mus musculus, UniProt Q9Z2V5); assay: Inhibition of mouse HDAC6 expressed in 293T cells using Ac-KGLGK(Ac)-MCA as substrate incubated for 30 mins in presence of 0.1 mM DTT by fluorescence plate reader assay; design: species or system HEK293T
T1 sequence (Q9Z2V5 whole entry): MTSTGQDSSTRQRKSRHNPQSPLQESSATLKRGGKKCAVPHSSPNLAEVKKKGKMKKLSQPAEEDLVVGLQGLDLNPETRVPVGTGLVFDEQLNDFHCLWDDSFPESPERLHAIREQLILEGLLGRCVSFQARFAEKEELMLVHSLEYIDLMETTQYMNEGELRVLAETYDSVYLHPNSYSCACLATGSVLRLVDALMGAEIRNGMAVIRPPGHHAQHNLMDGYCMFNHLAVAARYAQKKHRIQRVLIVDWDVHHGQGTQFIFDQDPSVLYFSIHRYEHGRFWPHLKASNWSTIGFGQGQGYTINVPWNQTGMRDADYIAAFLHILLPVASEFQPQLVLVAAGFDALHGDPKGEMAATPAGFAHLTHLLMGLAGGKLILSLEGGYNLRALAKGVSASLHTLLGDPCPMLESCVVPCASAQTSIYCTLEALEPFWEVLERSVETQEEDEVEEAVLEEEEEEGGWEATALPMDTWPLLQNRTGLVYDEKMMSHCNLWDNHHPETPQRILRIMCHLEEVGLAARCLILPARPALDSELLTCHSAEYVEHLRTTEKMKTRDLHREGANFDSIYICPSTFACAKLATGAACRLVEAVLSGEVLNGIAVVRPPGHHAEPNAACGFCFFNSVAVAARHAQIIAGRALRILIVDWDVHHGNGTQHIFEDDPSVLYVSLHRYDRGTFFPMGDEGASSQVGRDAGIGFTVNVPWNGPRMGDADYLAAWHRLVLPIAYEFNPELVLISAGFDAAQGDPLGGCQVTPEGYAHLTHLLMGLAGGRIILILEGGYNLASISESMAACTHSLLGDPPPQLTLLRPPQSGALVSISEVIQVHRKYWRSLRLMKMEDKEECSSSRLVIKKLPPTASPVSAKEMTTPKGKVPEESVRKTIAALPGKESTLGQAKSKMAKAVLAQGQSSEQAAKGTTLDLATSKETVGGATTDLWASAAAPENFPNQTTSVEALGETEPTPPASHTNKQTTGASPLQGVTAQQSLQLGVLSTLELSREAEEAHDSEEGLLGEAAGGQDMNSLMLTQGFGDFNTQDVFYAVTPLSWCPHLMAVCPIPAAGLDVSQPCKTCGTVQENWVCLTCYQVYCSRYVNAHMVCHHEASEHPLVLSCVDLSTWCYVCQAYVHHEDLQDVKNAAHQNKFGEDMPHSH
Method in brief: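 HDAC enzyme assay run in the presence of 0.1 mM dithiothreitol (DTT); IC₅₀ determined.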

[3] = Selectivity index, ratio of IC50 for mouse HDAC6 expressed in 293T cells to IC50 for human HDAC1 expressed in 293T cells using Ac-KGLGK(Ac)-MCA as substrate incubated for 30 mins in presence of 0.1 mM DTT by fluorescence plate reader assay; details: 0.5 h
Method in brief: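 Ratio of HDAC6 IC₅₀ to HDAC1 IC₅₀, taken as selectivity for class I HDAC1 over class II HDAC6. Both enzyme assays were run in the presence of 0.1 mM DTT.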

[4] = Growth inhibition of human HBC4 cells measured after 48 hrs by sulforhodamine B assay; format: functional
Method in brief: (§1)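 Panel of 39 human cancer cell lines tested at the Japanese Foundation for Cancer Research. Five concentrations per compound, spanning 10⁻¹¹–10⁻⁷ M, 10⁻¹⁰–10⁻⁶ M or 10⁻⁸–10⁻⁴ M, were used to build dose-response curves. GI₅₀ is the concentration giving 50% growth inhibition relative to control.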

[5] = Growth inhibition of human BSY1 cells measured after 48 hrs by sulforhodamine B assay; format: functional; details: BSY-1; method in brief: as §1
[6] = Growth inhibition of human HBC5 cells measured after 48 hrs by sulforhodamine B assay; format: functional; method in brief: as §1
[7] = system: MCF7; assay: Growth inhibition of human MCF7 cells measured after 48 hrs by sulforhodamine B assay; format: functional; method in brief: as §1
[8] = system: MDA-MB-231; assay: Growth inhibition of human MDA-MB-231 cells measured after 48 hrs by sulforhodamine B assay; format: functional; method in brief: as §1
[9] = system: U-251; assay: Growth inhibition of human U-251 cells measured after 48 hrs by sulforhodamine B assay; format: functional; method in brief: as §1
[10] = system: SF-268; assay: Growth inhibition of human SF-268 cells measured after 48 hrs by sulforhodamine B assay; format: functional; method in brief: as §1
[11] = system: SF-295; assay: Growth inhibition of human SF-295 cells measured after 48 hrs by sulforhodamine B assay; format: functional; method in brief: as §1
[12] = system: SF-539; assay: Growth inhibition of human SF-539 cells measured after 48 hrs by sulforhodamine B assay; format: functional; method in brief: as §1
[13] = system: SNB-75; assay: Growth inhibition of human SNB-75 cells measured after 48 hrs by sulforhodamine B assay; format: functional; method in brief: as §1
[14] = system: SNB-78; assay: Growth inhibition of human SNB-78 cells measured after 48 hrs by sulforhodamine B assay; format: functional; method in brief: as §1
[15] = system: HCC 2998; assay: Growth inhibition of human HCC 2998 cells measured after 48 hrs by sulforhodamine B assay; format: functional; method in brief: as §1
[16] = system: KM12; assay: Growth inhibition of human KM12 cells measured after 48 hrs by sulforhodamine B assay; format: functional; method in brief: as §1
[17] = system: HT-29; assay: Growth inhibition of human HT-29 cells measured after 48 hrs by sulforhodamine B assay; format: functional; method in brief: as §1
[18] = system: HCT-15; assay: Growth inhibition of human HCT-15 cells measured after 48 hrs by sulforhodamine B assay; format: functional; method in brief: as §1
[19] = system: HCT-116; assay: Growth inhibition of human HCT-116 cells measured after 48 hrs by sulforhodamine B assay; format: functional; method in brief: as §1
[20] = system: NCI-H23; assay: Growth inhibition of human NCI-H23 cells measured after 48 hrs by sulforhodamine B assay; format: functional; method in brief: as §1
[21] = system: NCI-H226; assay: Growth inhibition of human NCI-H226 cells measured after 48 hrs by sulforhodamine B assay; format: functional; method in brief: as §1
[22] = system: NCI-H522; assay: Growth inhibition of human NCI-H522 cells measured after 48 hrs by sulforhodamine B assay; format: functional; method in brief: as §1
[23] = system: NCI-H460; assay: Growth inhibition of human NCI-H460 cells measured after 48 hrs by sulforhodamine B assay; format: functional; method in brief: as §1
[24] = system: A549; assay: Growth inhibition of human A549 cells measured after 48 hrs by sulforhodamine B assay; format: functional; method in brief: as §1
[25] = system: DMS-273; assay: Growth inhibition of human DMS-273 cells measured after 48 hrs by sulforhodamine B assay; format: functional; method in brief: as §1
[26] = system: DMS-114; assay: Growth inhibition of human DMS-114 cells measured after 48 hrs by sulforhodamine B assay; format: functional; method in brief: as §1
[27] = system: LOX IMVI; assay: Growth inhibition of human LOX IMVI cells measured after 48 hrs by sulforhodamine B assay; format: functional; method in brief: as §1
[28] = system: OVCAR-3; assay: Growth inhibition of human OVCAR-3 cells measured after 48 hrs by sulforhodamine B assay; format: functional; method in brief: as §1
[29] = system: OVCAR-4; assay: Growth inhibition of human OVCAR-4 cells measured after 48 hrs by sulforhodamine B assay; format: functional; method in brief: as §1
[30] = system: OVCAR-5; assay: Growth inhibition of human OVCAR-5 cells measured after 48 hrs by sulforhodamine B assay; format: functional; method in brief: as §1
[31] = system: OVCAR-8; assay: Growth inhibition of human OVCAR-8 cells measured after 48 hrs by sulforhodamine B assay; format: functional; method in brief: as §1
[32] = system: SK-OV-3; assay: Growth inhibition of human SK-OV-3 cells measured after 48 hrs by sulforhodamine B assay; format: functional; method in brief: as §1
[33] = system: RXF 631; assay: Growth inhibition of human RXF 631 cells measured after 48 hrs by sulforhodamine B assay; format: functional; method in brief: as §1
[34] = system: ACHN; assay: Growth inhibition of human ACHN cells measured after 48 hrs by sulforhodamine B assay; format: functional; method in brief: as §1
[35] = system: St-4; assay: Growth inhibition of human St-4 cells measured after 48 hrs by sulforhodamine B assay; format: functional; method in brief: as §1
[36] = system: MKN-1; assay: Growth inhibition of human MKN-1 cells measured after 48 hrs by sulforhodamine B assay; format: functional; method in brief: as §1
[37] = system: MKN-7; assay: Growth inhibition of human MKN-7 cells measured after 48 hrs by sulforhodamine B assay; format: functional; method in brief: as §1
[38] = system: MKN-28; assay: Growth inhibition of human MKN-28 cells measured after 48 hrs by sulforhodamine B assay; format: functional; method in brief: as §1
[39] = system: MKN-45; assay: Growth inhibition of human MKN-45 cells measured after 48 hrs by sulforhodamine B assay; format: functional; method in brief: as §1
[40] = system: MKN-74; assay: Growth inhibition of human MKN-74 cells measured after 48 hrs by sulforhodamine B assay; format: functional; method in brief: as §1
[41] = system: DU-145; assay: Growth inhibition of human DU-145 cells measured after 48 hrs by sulforhodamine B assay; format: functional; method in brief: as §1
[42] = system: PC-3; assay: Growth inhibition of human PC-3 cells measured after 48 hrs by sulforhodamine B assay; format: functional; method in brief: as §1

Sequence of Histone deacetylase 1 (Q13547 whole entry): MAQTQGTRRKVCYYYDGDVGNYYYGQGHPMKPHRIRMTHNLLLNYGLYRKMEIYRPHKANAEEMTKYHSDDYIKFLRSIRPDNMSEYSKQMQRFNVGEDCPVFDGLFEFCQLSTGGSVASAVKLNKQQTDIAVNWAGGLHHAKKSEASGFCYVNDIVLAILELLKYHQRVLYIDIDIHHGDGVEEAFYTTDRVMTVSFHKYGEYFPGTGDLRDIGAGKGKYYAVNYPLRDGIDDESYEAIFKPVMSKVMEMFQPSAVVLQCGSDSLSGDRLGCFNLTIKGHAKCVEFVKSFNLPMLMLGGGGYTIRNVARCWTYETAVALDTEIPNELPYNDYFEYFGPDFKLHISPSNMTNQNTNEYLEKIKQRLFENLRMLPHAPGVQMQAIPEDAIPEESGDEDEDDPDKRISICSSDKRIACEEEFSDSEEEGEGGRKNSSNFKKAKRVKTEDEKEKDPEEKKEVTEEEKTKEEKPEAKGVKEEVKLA

## CC(C)[C@H]1NC(=O)C[C@H]2/C=C/CCSSC[C@@H](NC1=O)C(=O)NCC(=O)NCC(=O)O2
[1]
  IC50: 92.4 nM
[2]
  IC50: 1320 nM
[3]
  Ratio IC50: 14
[4]
  GI50: 13000 nM
[5]
  GI50: 18000 nM
[6]
  GI50: 39000 nM
[7]
  GI50: 33000 nM
[8]
  GI50: 9200 nM
[9]
  GI50: 17000 nM
[10]
  GI50: 12000 nM
[11]
  GI50: 40000 nM
[12]
  GI50: 3300 nM
[13]
  GI50: 950 nM
[14]
  GI50: 610 nM
[15]
  GI50: 13000 nM
[16]
  GI50: 12000 nM
[17]
  GI50: 2700 nM
[18]
  GI50: 100000 nM
[19]
  GI50: 2500 nM
[20]
  GI50: 36000 nM
[21]
  GI50: 61000 nM
[22]
  GI50: 680 nM
[23]
  GI50: 15000 nM
[24]
  GI50: 10000 nM
[25]
  GI50: 47000 nM
[26]
  GI50: 5200 nM
[27]
  GI50: 2900 nM
[28]
  GI50: 13000 nM
[29]
  GI50: 46000 nM
[30]
  GI50: 3100 nM
[31]
  GI50: 18000 nM
[32]
  GI50: 12000 nM
[33]
  GI50: 91000 nM
[34]
  GI50: 43000 nM
[35]
  GI50: 81000 nM
[36]
  GI50: 12000 nM
[37]
  GI50: 47000 nM
[38]
  GI50: 95000 nM
[39]
  GI50: 100000 nM
[40]
  GI50: 16000 nM
[41]
  GI50: 5400 nM
[42]
  GI50: 11000 nM

## CC(C)[C@H]1NC(=O)C[C@H]2/C=C/CCSSC[C@@H](NC1=O)C(=O)N[C@H](C)C(=O)NCC(=O)O2
[1]
  IC50: 2.1 nM
[2]
  IC50: 1010 nM
[3]
  Ratio IC50: 480
[4]
  GI50: 30 nM
[5]
  GI50: 36 nM
[6]
  GI50: 160 nM
[7]
  GI50: 37 nM
[8]
  GI50: 21 nM
[9]
  GI50: 19 nM
[10]
  GI50: 31 nM
[11]
  GI50: 71 nM
[12]
  GI50: 10 nM
[13]
  GI50: 10 nM
[14]
  GI50: 10 nM
[15]
  GI50: 14 nM
[16]
  GI50: 20 nM
[17]
  GI50: 13 nM
[18]
  GI50: 6700 nM
[19]
  GI50: 10 nM
[20]
  GI50: 31 nM
[21]
  GI50: 110 nM
[22]
  GI50: 10 nM
[23]
  GI50: 15 nM
[24]
  GI50: 15 nM
[25]
  GI50: 89 nM
[26]
  GI50: 17 nM
[27]
  GI50: 11 nM
[28]
  GI50: 22 nM
[29]
  GI50: 100 nM
[30]
  GI50: 14 nM
[31]
  GI50: 31 nM
[32]
  GI50: 19 nM
[33]
  GI50: 110 nM
[34]
  GI50: 270 nM
[35]
  GI50: 410 nM
[36]
  GI50: 36 nM
[37]
  GI50: 260 nM
[38]
  GI50: 440 nM
[39]
  GI50: 500 nM
[40]
  GI50: 35 nM
[41]
  GI50: 21 nM
[42]
  GI50: 70 nM
